KCNQ1 block: human KCNQ1 channel inhibition; 310,000 tested, 1.3% active; B-score at 10 µM; CHO-K1 KCNQ1, FluxOR thallium flux fluorescence; active compounds read high;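 active means compounds whose thallium flux B-score, printed positive for inhibition, exceeds three library SD while starting fluorescence stays within three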;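 further: channel opened by potassium depolarization with thallium stimulus after 20 min compound exposure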
Target sequence (P51787 whole entry, looked up): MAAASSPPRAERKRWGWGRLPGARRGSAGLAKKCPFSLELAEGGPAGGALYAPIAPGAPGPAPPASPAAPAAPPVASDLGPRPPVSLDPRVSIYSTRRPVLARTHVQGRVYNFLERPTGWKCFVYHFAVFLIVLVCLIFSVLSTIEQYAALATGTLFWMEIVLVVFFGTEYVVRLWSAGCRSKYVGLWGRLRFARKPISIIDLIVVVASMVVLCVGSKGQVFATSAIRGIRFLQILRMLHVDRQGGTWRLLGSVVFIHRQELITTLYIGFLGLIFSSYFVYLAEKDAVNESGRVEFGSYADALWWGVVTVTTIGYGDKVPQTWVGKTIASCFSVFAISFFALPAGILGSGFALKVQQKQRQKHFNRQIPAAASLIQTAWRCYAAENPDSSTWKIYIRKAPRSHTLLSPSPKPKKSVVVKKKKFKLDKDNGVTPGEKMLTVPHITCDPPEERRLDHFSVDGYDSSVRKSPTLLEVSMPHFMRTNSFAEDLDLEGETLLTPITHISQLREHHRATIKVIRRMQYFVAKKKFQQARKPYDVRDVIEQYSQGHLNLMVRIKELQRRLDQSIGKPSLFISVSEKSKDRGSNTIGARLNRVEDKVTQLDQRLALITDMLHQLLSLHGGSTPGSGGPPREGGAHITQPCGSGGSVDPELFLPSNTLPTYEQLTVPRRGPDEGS
hERG protect: compounds protecting human hERG from proarrhythmic drug block; CHO-hERG, FluxOR thallium flux, dofetilide IC70 present; activation (rescue from dofetilide block), less the hit threshold, % at 10 µM; 310,000 tested, 0.51% active; AID 1511;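 active means activation above the mean of controls blocked by dofetilide plus 5 SD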;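 further: thallium influx through hERG after potassium depolarization seen as dye fluorescence rise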
KCNQ1 pot: potentiators or activators of human KCNQ1 potassium channel. P51787. CHO-K1 KCNQ1, thallium flux FluxOR fluorescence; active compounds read high. B-score at 10 µM. 310,000 tested, 0.35% active;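 active means fluorescence ratio B-score, a plate-corrected score, at least three library SD, with initial intensity B-score within 5 SD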
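assay system = KCNQ1-transfected CHO-K1 cells | medium = assay buffer with matched DMSO | probe or stimulus = depolarizing K+/Tl+ stimulus, K2SO4 and Tl2SO4 each 12.5 mM in 5x stock | dosing = single dose | incubation = dye 90 min, compound 20 min, room temperature | detection = kinetic FluxOR fluorescence, 10 s baseline plus 110 s post-stimulus | evaluation = ratio B score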
KCNK3 inh: human KCNK3 channel inhibition, primary screen | CHO-KCNK3 thallium flux, FluxOR fluorescence; active compounds read low | 340,000 tested, 0.84% active | B-score at 10 µM | AID 602410 | O14649;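 active means B-score under library mean minus 4 SD, starting fluorescence ratio at most library mean plus 5 SD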;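 further: more negative B-score means stronger inhibition of thallium flux through KCNK3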
KCNK9 block: inhibitors of human KCNK9 two-pore domain potassium channel; AID 488922; B-score at 10 µM; 310,000 tested, 1.2% active; HEK293 KCNK9, FluxOR thallium flux fluorescence; active compounds read low; Q9NPC2;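 active means ratio B-score over 3 SD below the library mean, with starting fluorescence within 5 SD of its mean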;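 further: negative B-score means less thallium flux so channel inhibition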
KCNK9 block conf: confirmation of human KCNK9 potassium channel inhibitors | shares compounds with KCNK9 block | HEK293 KCNK9 cells, FluxOR thallium flux fluorescence | inhibition, % at 10 µM | 4,900 tested, 43% active | AID 492992;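 active means thallium signal inhibited by more than 5 SD of the compound-free buffer control wells, on both duplicate plates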;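 further: 0% = assay buffer control wells without compound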
Kir21 sel: mouse Kir2.1 off-target activity of KCNK9 modulators | shares compounds with KCNK9 block | Kir2.1 cells, FluxOR thallium flux fluorescence | inhibition, % at 10 µM | 4,900 tested, 4% active;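 active means thallium signal drop more than 5 SD beyond the mean of the no-compound control wells, seen in both duplicate plates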;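 further: signal is fluorescence rise after thallium addition divided by baseline fluorescence; plate controls were assay buffer only for no effect and full block by chlorpromazine control for full effect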
HEK293 Tl ctr: non-induced cell nonspecific activity of KCNK9 modulators; inhibition, % at 10 µM; AID 492997; shares compounds with KCNK9 block; 4,900 tested, 40% active; non-induced KCNK9-HEK293, FluxOR thallium flux;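 active means thallium signal drop beyond 5 SD of the untreated control mean, on both duplicate plates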;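 further: plate controls were buffer only IC0 wells for no effect and SID17386958 at its maximal inhibitory level for full effect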
An asterisk follows results filed as active; i = inactive; · = not tested or not shown. Rows were chosen to be rich in hits. Some 3.1% of all compounds tested hit in one or more screens of this group.

SMILES | KCNQ1 block | hERG protect | KCNQ1 pot | KCNK3 inh | KCNK9 block | KCNK9 block conf | Kir21 sel | HEK293 Tl ctr
Clc1cccc(C2CCN(Cc3nc(CC4CC4)no3)C2)c1 (stereo unspecified) | i | -9 | i | i | i | i | i | i
Cc1ccccc1N1CCN(C2CCCN(C(=O)c3noc4c3CCCC4)C2)CC1 (stereo unspecified) | i | -11 | i | i | i | i | i | i
COc1ccc(C(=O)C2CCCN(C(=O)/C=C/c3ccccn3)C2)c(C)c1 (stereo unspecified) | i | -7 | i | i | i | i | i | i
NC(=O)Cn1cc(/C=N/NC(=O)c2ccc(Cn3cc(Cl)cn3)o2)c(-c2ccccc2)n1 | i | -11 | i | i | i | · | · | ·
CSc1ccccc1NC(=O)c1cc(S(=O)(=O)N(C)C)ccc1N1CCCC1 | i | -10 | i | i | i | i | i | i
C/C(=N\NC(=O)c1ccccc1F)c1ccc2c(c1)Nc1ccccc1S2 | i | 0 | i | i | -15* | i | i | 28%*
CCCOC(=O)Cn1cnc2scc(-c3ccc(C)cc3)c2c1=O | i | -8 | i | i | i | i | i | i
COc1cc2c(cc1OC)C(C)N(C(=O)c1ccc(Cl)c(S(=O)(=O)N3CCCCC3)c1)CC2 (stereo unspecified) | i | -7 | i | i | -11* | 32%* | i | i
COC(=O)C1CCCCN1C(=O)c1cc(COc2cccc3cccnc23)on1 (stereo unspecified) | i | -6 | i | i | i | · | · | ·
Cn1c(SCC(=O)Nc2sccc2C#N)nnc1C1CC1 | · | · | · | i | · | · | · | ·
O=C(Nc1ccccc1Cc1ccccc1)c1oc2ccccc2c1COc1ccccc1 | i | -5 | i | i | -8.7* | 51%* | i | 31%*
COc1cccc(CN2CCN(Cc3cc(OC)c(OC)cc3[N+](=O)[O-])CC2)c1 | i | -5 | i | i | i | i | i | i
COc1cccc(S(=O)(=O)N2CCN(Cc3ccc4c(c3)OCO4)CC2)c1 | i | -9 | i | i | i | i | i | i
COc1ccc(NC(=O)C2=CC(c3ccc(C)cc3)=NS(=O)(=O)N2C)cc1OC | i | -12 | i | i | i | · | · | ·
COc1ccc(C)cc1N(C(=O)COc1ccccc1)c1nc2ccccc2s1 | i | -8 | i | i | i | · | · | ·
CCOc1ccc2[nH]c(=O)c(CN(Cc3cccs3)Cc3nnnn3C(C)(C)CC)cc2c1 | i | -18 | i | -9.9* | -9.7* | 34%* | i | i
Cc1ccc(CN2CCN(/N=C/C=C/c3ccccc3[N+](=O)[O-])CC2)cc1 | i | -10 | i | i | i | i | i | i
CNc1nc(SCc2ccccc2Cl)nc2c1CCCC2 | i | -8 | i | i | -11* | 28%* | i | 38%*
Fc1ccccc1N1CCN(Cc2nc(-c3ccccc3)no2)CC1 | i | -13 | i | i | i | i | i | i
Cc1cc(Br)ccc1-n1[nH]c(C)c(C=Nc2cccc3nsnc23)c1=O | i | -6 | i | i | i | i | i | i
CC(=O)OCCCN(C)CC/C=C1/c2ccccc2CSc2ccccc21 | i | -11 | i | i | i | i | i | i
O=C(c1cc(F)c(F)cc1Cl)N1CCN(S(=O)(=O)c2cccs2)CC1 | · | · | · | i | · | · | · | ·
O=C(COc1ccc(Br)cc1)OCCN1CCCCC1 | i | -7 | i | i | i | · | · | ·
Fc1ccc(C2c3[nH]c4ccccc4c3CCN2CCCn2cccn2)cc1 (stereo unspecified) | i | -15 | i | i | i | · | · | ·
